Substitutions are numbered along the chain they refer to. Converted amounts (≈) assume the structure as drawn. The source made the active and inactive calls. No cut-off for these calls is given here.
Columns and labels:
[1] = molecular target: T1, Cell division protein FtsZ (Staphylococcus aureus, UniProt P0A031); assay: Binding affinity to Staphylococcus aureus FtsZ expressed in Escherichia coli BL21 (DE3) at 25 degC by fluorescence anisotropy assay; settings: read-out: Kd
T1 sequence (P0A031 whole entry): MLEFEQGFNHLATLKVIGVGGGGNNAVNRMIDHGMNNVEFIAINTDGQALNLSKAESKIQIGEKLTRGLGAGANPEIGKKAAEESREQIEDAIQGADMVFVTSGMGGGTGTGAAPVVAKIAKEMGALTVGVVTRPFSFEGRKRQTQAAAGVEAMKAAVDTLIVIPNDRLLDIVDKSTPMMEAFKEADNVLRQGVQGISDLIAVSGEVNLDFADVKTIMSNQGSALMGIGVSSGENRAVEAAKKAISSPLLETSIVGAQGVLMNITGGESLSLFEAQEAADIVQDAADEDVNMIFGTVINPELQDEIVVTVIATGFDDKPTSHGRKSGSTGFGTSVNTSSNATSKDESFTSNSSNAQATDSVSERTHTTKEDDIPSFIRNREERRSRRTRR
Procedure, shortened: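 Intrinsic compound fluorescence anisotropy. Compound at 5 μM was titrated with 0–25 μM FtsZ in 50 mM Tris·HCl pH 7.4, 50 mM KCl, 2 mM magnesium acetate. Samples were incubated 5 min at 25 °C, excited at 245 nm with emission at 318 nm, and G-corrected. Runs were in triplicate and averaged. Kd was obtained by nonlinear least-squares fit. SaFtsZ was expressed in E. coli BL21(DE3) and purified by ammonium sulfate, MonoQ and Superdex-200.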

Streptococcus agalactiae = assay: Antimicrobial activity against Streptococcus agalactiae Strep B ATCC 12386 incubated for 24 hrs by broth microdilution method; format: functional; settings: Strep B ATCC 12386, 24 h
Procedure, shortened: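 CLSI broth microdilution. Log-phase bacteria at 10⁵ CFU/mL were exposed to 2-fold serial dilutions (64 to 0.016 μg/mL) in cation-adjusted Mueller-Hinton broth, 5% defibrinated sheep blood added for Streptococcus. Incubated aerobically 24 h at 37 °C. Growth read as OD600; MIC taken as the lowest concentration giving 90% growth inhibition.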

Staphylococcus aureus [2] = assay: Bactericidal activity against methicillin-sensitive Staphylococcus aureus 8325-4 at 8 times MIC measured within 6 hrs post dose for 24 hrs assessed as log reduction in bacterial CFU by time kill study; format: functional
Procedure, shortened: (§1)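 Exponentially growing S. aureus 8325-4 was diluted in CAMH broth to 10⁵–10⁶ CFU/mL. […] Samples taken at 2, 4 and 6 h were pelleted or diluted, then plated on TSA. Colonies were counted after 24 h at 37 °C. Points are the mean of two independent measurements.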

[3] = molecular target: Tubulin beta chain (Sus scrofa) (UniProt P02554); assay: Effect on MAP-rich pig beta-tubulin polymerization at 40 ug/mL by microtiter plate-based light scattering assay
Procedure, shortened: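 MAP-rich porcine tubulin (70% β-tubulin, 30% MAPs) at 2 mg/mL with 1 mM GTP. Buffer was 80 mM PIPES·NaOH pH 7.0, 2 mM MgCl₂, 1 mM EGTA. Light scattering was followed as A340 continuously at 37 °C for 60 min, against a DMSO vehicle.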

Klebsiella pneumoniae = assay: Antimicrobial activity against Klebsiella pneumoniae ATCC 13883 incubated for 24 hrs by broth microdilution method; format: functional; settings: ATCC 13883, 24 h
Procedure, shortened: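 CLSI broth microdilution. Log-phase bacteria at 10⁵ CFU/mL were added to 2-fold serial dilutions (64 to 0.016 μg/mL) in cation-adjusted Mueller-Hinton broth. Plates were incubated aerobically for 24 h at 37 °C and growth was read as OD600. MIC is the lowest concentration giving 90% growth inhibition.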

[4] = tested on: T2, Cell division protein FtsZ (Staphylococcus aureus), P0A031 [G196A]; assay: Binding affinity to Staphylococcus aureus FtsZ G196A mutant self-polymerization at 10 ug/mL by microtiter plate-based light scattering assay
T2 sequence (whole entry): T1 sequence (P0A031 whole entry) with G196A

Staphylococcus aureus [5] = assay: microbe, parasite or virus in culture; format: functional; settings: ATCC 33591, 24 h
[6] = molecular target: T3, Cell division protein FtsZ (Escherichia coli K-12, UniProt P0A9A6); assay: Binding affinity to Escherichia coli FtsZ at 25 degC by fluorescence anisotropy assay; settings: read-out: Kd
T3 sequence (P0A9A6 whole entry): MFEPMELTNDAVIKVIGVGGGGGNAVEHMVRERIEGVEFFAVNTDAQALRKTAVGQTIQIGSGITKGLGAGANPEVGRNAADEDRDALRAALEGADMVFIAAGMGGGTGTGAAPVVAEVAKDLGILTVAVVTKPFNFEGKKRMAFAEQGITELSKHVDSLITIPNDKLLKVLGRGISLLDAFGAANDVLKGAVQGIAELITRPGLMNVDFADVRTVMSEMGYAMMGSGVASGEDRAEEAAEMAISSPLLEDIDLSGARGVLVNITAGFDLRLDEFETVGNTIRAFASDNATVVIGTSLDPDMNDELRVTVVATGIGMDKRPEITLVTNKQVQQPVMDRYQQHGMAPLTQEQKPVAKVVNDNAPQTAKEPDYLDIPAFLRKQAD

Enterococcus faecalis = assay: microbe, parasite or virus in culture; format: functional; settings: ATCC 51575, 24 h
[7] = tested on: T4, Cell division protein FtsZ (Staphylococcus aureus), P0A031 [I228R]; assay: Binding affinity to Staphylococcus aureus FtsZ I228R mutant self-polymerization at 10 ug/mL by microtiter plate-based light scattering assay
T4 sequence (whole entry): T1 sequence (P0A031 whole entry) with I228R

Staphylococcus aureus [8] = assay: Bactericidal activity against methicillin-sensitive Staphylococcus aureus 8325-4 at 8 times MIC measured 2 hrs post dose for 24 hrs assessed as log reduction in bacterial CFU by time kill study; format: functional; procedure, shortened: as §1

Chain of Tubulin beta chain (Sus scrofa) (P02554 whole entry): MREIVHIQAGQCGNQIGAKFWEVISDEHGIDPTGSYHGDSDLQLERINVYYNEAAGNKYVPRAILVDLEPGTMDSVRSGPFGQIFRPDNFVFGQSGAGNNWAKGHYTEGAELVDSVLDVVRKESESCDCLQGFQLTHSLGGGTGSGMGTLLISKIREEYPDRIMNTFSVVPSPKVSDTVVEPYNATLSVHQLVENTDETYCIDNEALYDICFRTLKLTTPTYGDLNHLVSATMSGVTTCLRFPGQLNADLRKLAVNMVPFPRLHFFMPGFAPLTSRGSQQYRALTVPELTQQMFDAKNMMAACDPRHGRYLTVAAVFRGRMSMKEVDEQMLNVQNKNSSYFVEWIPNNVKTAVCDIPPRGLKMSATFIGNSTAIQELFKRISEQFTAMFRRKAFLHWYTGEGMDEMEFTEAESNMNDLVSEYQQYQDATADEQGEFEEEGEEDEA

SMILES: CC(C)(C)c1ccc(-c2cccc(CNC(=N)N)c2)cc1
- Kd [1]: 3.5 µM
- MIC (Streptococcus agalactiae): 16 µg/mL (≈ 56.9 µM)
- FC (Staphylococcus aureus [2]): 4
- Activity [3]: inactive
- MIC (Klebsiella pneumoniae): 32 µg/mL (≈ 114 µM)
- Activity [4]: Active
- MIC (Staphylococcus aureus [5]): 1 µg/mL (≈ 3.55 µM)
- Kd [6]: 3.8 µM
- MIC (Enterococcus faecalis): 4 µg/mL (≈ 14.2 µM)
- Activity [7]: Active
- FC (Staphylococcus aureus [8]): 3
